According to ChEMBL document CHEMBL1147824, “Synthesis, biological activity, and DNA-damage profile of platinum-threading intercalator conjugates designed to target adenine” (J Med Chem, 2006):

Assays:
[1] = system: NCI-H460; test: Cytotoxicity against human H460 cell line by MTS assay; format: functional, cell-based
Outline: (§1)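 Cells kept at 37 °C in humidified 5% CO2/95% air and seeded at 700 cells/well (H460) or 27 500 cells/well (HL-60). Log-phase cells were exposed in triplicate to serial drug dilutions for 72 h; stocks in DMSO, PBS or DMF, final organic solvent under 0.1%. MTS/PMS added for 3 h, A490 read. IC50 from sigmoidal dose-response fit; mean of at least three experiments.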

[2] = system: HL-60; test: Cytotoxicity against human HL60 cell line by MTS assay; format: functional, cell-based; outline: as §1

| SMILES | IC50 [1] [µM] | IC50 [2] [µM] |
| --- | --- | --- |
| C/N=C(\S)N(C)CCNc1c2ccccc2nc2c(C(=O)NCCOC(C)=O)cccc12 | 17.6 | 29.5 |
| C/N=C(\S)N(C)CCNc1c2ccccc2nc2c(C(=O)NCCCCNC(=O)Nc3ccccc3)cccc12 | 3.1 | 0.39 |
| CCNC(=O)NCCNC(=O)c1cccc2c(NCCN(C)/C(S)=N/C)c3ccccc3nc12 | > 100 | > 100 |
| C/N=C(\S)N(C)CCNc1c2ccccc2nc2c(C(=O)NCCN(C)C)cccc12 | 2.2 | 1.4 |
| CNC(=S)N(C)CCNc1c2ccccc2nc2ccccc12 | 9.5 | 11.5 |
| CCNC(=O)NCCCCNC(=O)c1cccc2c(NCCN(C)/C(S)=N/C)c3ccccc3nc12 | > 100 | > 100 |
| C/N=C(\S)N(C)CCNc1c2ccccc2nc2c(C(=O)NCCO)cccc12 | 41.1 | 27.4 |
| C/N=C(\S)N(C)CCNc1c2ccccc2nc2c(C(=O)NCCNC(=O)Nc3ccccc3)cccc12 | 31.9 | > 50 |
